What all share (format): functional
Assay [1] relates to Mycobacterium tuberculosis. The assay can be described thus: Antitubercular activity against streptomycin-resistant Mycobacterium tuberculosis ATCC 35820 after 5 days by resazurin-based microplate assay. The settings on record: ATCC 35820, 120 h. In short, it runs like this:
(§1)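 Mid-log cultures grown in 7H9 with glycerol, Tween-80 and ADC. Compounds in DMSO were tested two-fold from […] against ~10^5 CFU/mL, 37°C for 5 d. Resazurin was then added for a further 2 d, and fluorescence read at ex 530/em 590 with visual confirmation. MIC was the lowest concentration inhibiting 90% of growth. Final DMSO 0.625%; two-fold variation taken as assay error.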
(In general: Resazurin is reduced to fluorescent resorufin, in cell work by metabolically active cells.)

Assay [2] relates to Mycobacterium tuberculosis. The assay is described as follows: Antitubercular activity against isoniazid-resistant Mycobacterium tuberculosis ATCC 35822 after 5 days by resazurin-based microplate assay. The settings on record: ATCC 35822, 120 h. In short, it runs like this:
as §1

Assay [3] deals with Mycobacterium tuberculosis. The assay can be described thus: Antitubercular activity against kanamycin-resistant Mycobacterium tuberculosis ATCC 35827 after 5 days by resazurin-based microplate assay. The conditions noted are these: ATCC 35827, 120 h. In short, it runs like this:
as §1

Assay [4] concerns Mycobacterium tuberculosis. The assay is described as follows: Antitubercular activity against ethionamide-resistant Mycobacterium tuberculosis ATCC 35830 after 5 days by resazurin-based microplate assay. The settings on record: ATCC 35830, 120 h. In short, it runs like this:
as §1

Assay [5] relates to Mycobacterium tuberculosis. The assay is described as follows: Antitubercular activity against ethambutol-resistant Mycobacterium tuberculosis ATCC 35837 after 5 days by resazurin-based microplate assay. The conditions noted are these: ATCC 35837, 120 h. The gist of the method: as §1

Converted amounts (≈) assume the structure as drawn.

In the case of `CCNc1n[n+]([O-])c2ccccc2[n+]1[O-]`, the MIC90 in assay [1], in assay [2], in assay [3], in assay [4] and in assay [5] was 1.2 µg/mL (≈ 5.82 µM) in each case.

`CC(C)(C)Nc1n[n+]([O-])c2ccccc2[n+]1[O-]`: the MIC90 in assay [1] was found to be 1.2 µg/mL (≈ 5.12 µM); in assay [2], 2.5 µg/mL (≈ 10.7 µM); in assay [3] it was 2.5 µg/mL (≈ 10.7 µM); in assay [4], 1.2 µg/mL (≈ 5.12 µM); in assay [5] it was 2.5 µg/mL (≈ 10.7 µM).

Turning to `CCNc1n[n+]([O-])c2cccc(C)c2[n+]1[O-]`, the MIC90 came out at 0.16 µg/mL (≈ 0.727 µM) in assay [1]; 0.62 µg/mL (≈ 2.82 µM) in assay [2]; 0.62 µg/mL (≈ 2.82 µM) in assay [3]; 0.31 µg/mL (≈ 1.41 µM) in assay [4]; 0.62 µg/mL (≈ 2.82 µM) in assay [5].

Take `CCNc1n[n+]([O-])c2cc3c(cc2[n+]1[O-])CCC3`: the MIC90 in assay [1] was 0.63 µg/mL (≈ 2.56 µM); in assay [2], 1.2 µg/mL (≈ 4.87 µM); in assay [3] it was 1.2 µg/mL (≈ 4.87 µM); in assay [4] it was 1.2 µg/mL (≈ 4.87 µM); in assay [5], 1.2 µg/mL (≈ 4.87 µM).

With `[O-][n+]1nc(NC2CCC2)[n+]([O-])c2cc3c(cc21)CCC3`, the MIC90 in assay [1] turned out to be 0.31 µg/mL (≈ 1.14 µM); in assay [2] it was 1.2 µg/mL (≈ 4.41 µM); in assay [3], 1.2 µg/mL (≈ 4.41 µM); in assay [4], 0.62 µg/mL (≈ 2.28 µM); in assay [5] it was 0.62 µg/mL (≈ 2.28 µM).

In the case of `CCNc1n[n+]([O-])c2cc(C)c(OC)cc2[n+]1[O-]`, the MIC90 in assay [1], in assay [2], in assay [3], in assay [4] and in assay [5] was 1.2 µg/mL (≈ 4.8 µM) in each case.

On to `[O-][n+]1nc(N2CCCC2)[n+]([O-])c2ccccc21`, for which the MIC90 in assay [1] was 0.02 µg/mL (≈ 0.0861 µM); in assay [2], 0.31 µg/mL (≈ 1.33 µM); in assay [3], 0.31 µg/mL (≈ 1.33 µM); in assay [4] it was 0.31 µg/mL (≈ 1.33 µM); in assay [5], 0.31 µg/mL (≈ 1.33 µM).

In the case of `[O-][n+]1nc(N2CCCC2)[n+]([O-])c2cc3c(cc21)CCC3`, the MIC90 came to 0.16 µg/mL (≈ 0.588 µM) in assay [1]; 0.31 µg/mL (≈ 1.14 µM) in assay [2]; 0.63 µg/mL (≈ 2.31 µM) in assay [3]; 0.62 µg/mL (≈ 2.28 µM) in assay [4]; 0.62 µg/mL (≈ 2.28 µM) in assay [5].

`[O-][n+]1nc(N2CCCCC2)[n+]([O-])c2cc3c(cc21)CCC3`: the MIC90 in assay [1] came out at 0.15 µg/mL (≈ 0.524 µM); in assay [2], 0.15 µg/mL (≈ 0.524 µM); in assay [3], 0.31 µg/mL (≈ 1.08 µM); in assay [4], 0.31 µg/mL (≈ 1.08 µM); in assay [5], 0.31 µg/mL (≈ 1.08 µM).

As for `CN(C)c1n[n+]([O-])c2cc3c(cc2[n+]1[O-])CCC3`, the MIC90 is under 0.07 µg/mL in assay [1]; under 0.07 µg/mL in assay [2]; 0.31 µg/mL (≈ 1.26 µM) in assay [3]; 0.15 µg/mL (≈ 0.609 µM) in assay [4]; 0.31 µg/mL (≈ 1.26 µM) in assay [5].

Regarding `CN(Cc1ccccc1)c1n[n+]([O-])c2cc3c(cc2[n+]1[O-])CCC3`, the MIC90 in assay [1] is under 0.07 µg/mL; in assay [2], under 0.07 µg/mL; in assay [3] it was 0.15 µg/mL (≈ 0.465 µM); in assay [4] it was 0.07 µg/mL (≈ 0.217 µM); in assay [5], 0.15 µg/mL (≈ 0.465 µM).

As for `CN(CCc1ccccc1)c1n[n+]([O-])c2cc3c(cc2[n+]1[O-])CCC3`, the MIC90 in assay [1] is under 0.07 µg/mL; in assay [2], 0.07 µg/mL (≈ 0.208 µM); in assay [3], 0.15 µg/mL (≈ 0.446 µM); in assay [4], 0.15 µg/mL (≈ 0.446 µM); in assay [5], 0.31 µg/mL (≈ 0.922 µM).

Consider `CC1CCCCN1c1n[n+]([O-])c2cc3c(cc2[n+]1[O-])CCC3` (stereo not given), for which the MIC90 in assay [1] was determined as 0.31 µg/mL (≈ 1.03 µM); in assay [2] it was 0.31 µg/mL (≈ 1.03 µM); in assay [3], 0.62 µg/mL (≈ 2.06 µM); in assay [4], 0.31 µg/mL (≈ 1.03 µM); in assay [5], 0.62 µg/mL (≈ 2.06 µM).

One may read the MIC90 as the lowest concentration that inhibits either 90% of growth or 90% of the strains tested, depending on the study. Read a high MIC90 as lower susceptibility.

The record behind these values is ChEMBL document CHEMBL2150981, “Discovery and optimization of benzotriazine di-N-oxides targeting replicating and nonreplicating Mycobacterium tuberculosis” (J Med Chem, 2012).
